We go through 31 molecules from ChEMBL document CHEMBL1240531, “Effects of conformational restriction of 2-amino-3-benzoylthiophenes on A(1) adenosine receptor modulation” (J Med Chem, 2010).

Molecules are shown by their SMILES.

In assay [1] the target is T1, Adenosine receptor A1 (Homo sapiens) (UniProt P30542).
T1 sequence (whole entry): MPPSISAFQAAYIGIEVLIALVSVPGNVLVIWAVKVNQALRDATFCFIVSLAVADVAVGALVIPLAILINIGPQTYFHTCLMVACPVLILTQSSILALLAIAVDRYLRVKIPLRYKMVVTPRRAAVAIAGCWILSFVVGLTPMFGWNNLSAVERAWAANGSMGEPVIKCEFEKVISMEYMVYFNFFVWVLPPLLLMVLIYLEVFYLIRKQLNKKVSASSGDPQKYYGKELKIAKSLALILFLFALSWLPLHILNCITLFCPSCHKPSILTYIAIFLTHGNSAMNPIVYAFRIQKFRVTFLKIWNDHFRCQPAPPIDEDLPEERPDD
Nature of the assay: Allosteric enhancement of human adenosine A1 receptor expressed in CHO FlpIn cells assessed as increase of ERK1/2 phosphorylation at 3 to 10 uM relative to N(6)-(R-phenylisopropyl)adenosine. The format is cell-based.

In assay [2] the target is T1, Adenosine receptor A1 (Homo sapiens). In words: Allosteric enhancement of human adenosine A1 receptor expressed in CHO FlpIn cells assessed as potentiation of N(6)-(R-phenylisopropyl)adenosine-induced ERK1/2 phosphorylation at 3 uM relative to N(6)-(R-phenylisopropyl)adenosine. In kind it is cell-based.
Assay [3] shares this target. Nature of the assay: Allosteric enhancement of human adenosine A1 receptor expressed in CHO FlpIn cells assessed as potentiation of N(6)-(R-phenylisopropyl)adenosine-induced ERK1/2 phosphorylation at 10 uM relative to N(6)-(R-phenylisopropyl)adenosine. The format is cell-based.
For a further assay, the target named is T2, Adenosine receptor A1 (Homo sapiens, UniProt P30542).
T2 sequence (P30542 whole entry): T1 sequence (whole entry)
In words: Antagonist activity at human adenosine A1 receptor expressed in CHO FlpIn cells assessed as inhibition of N(6)-(R-phenylisopropyl)adenosine-induced ERK1/2 phosphorylation. In kind it is functional, cell-based. The following applies: read-out: pA2 (converted). The procedure, abridged:
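Human A1AR FlpIn-CHO cells were pretreated with 1 U/mL adenosine deaminase for 30 min, then with test ligand over a concentration range for 30 min at 37 °C. R-PIA was then added for 5 min stimulation. Lysates were assayed for phospho-ERK1/2 by AlphaScreen SureFire. Response was expressed as percent of the 6 min 3% FBS response. Three experiments in triplicate, mean ± SEM. Curves were fitted globally to a competitive or allosteric model.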

Assay [4] has as its target T3, Adenosine receptor A1 (Rattus norvegicus) (UniProt P25099).
T3 sequence (whole entry): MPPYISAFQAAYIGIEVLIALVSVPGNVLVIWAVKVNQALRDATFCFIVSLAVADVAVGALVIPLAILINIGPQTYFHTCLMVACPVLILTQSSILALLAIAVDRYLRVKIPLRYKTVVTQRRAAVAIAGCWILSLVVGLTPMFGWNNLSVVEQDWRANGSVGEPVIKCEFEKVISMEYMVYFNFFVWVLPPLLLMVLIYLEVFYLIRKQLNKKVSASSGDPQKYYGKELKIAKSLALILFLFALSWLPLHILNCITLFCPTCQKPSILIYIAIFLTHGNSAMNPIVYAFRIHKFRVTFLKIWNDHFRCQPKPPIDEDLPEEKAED
Nature of the assay: Allosteric enhancement of human adenosine A1 receptor in rat brain membranes assessed as increase of [3H]N6-cyclohexyladenosine binding at 100 uM relative to control. The format is cell membranes.

As to `Nc1sc(-c2ccncc2)c2c1C(=O)c1ccccc1-2`, the Activity in assay [1] came out at 5%; in assay [2], 28%; in assay [3], 17%.

For `Nc1sc(-c2ccncc2)cc1C(=O)c1ccc(Cl)cc1`, the Activity in assay [1] was 5%; in assay [2], 44%; in assay [3], 17%.

For `Nc1sc2c(c1C(=O)c1ccccc1)-c1cccc(C(F)(F)F)c1C2`, the Activity is 5% in assay [1], 56% in assay [2] and 49% in assay [3].

Regarding `Nc1sc(-c2cncnc2)cc1C(=O)c1ccc(Cl)cc1`, the Activity in assay [1] stood at 5%; in assay [2], 7%; in assay [3], 4%. Also, the Kb on Adenosine receptor A1 was 145 nM.

For `CN(C)c1ccc(-c2cc(C(=O)c3ccc(Cl)cc3)c(N)s2)cc1`, the Activity was determined as 5% in assay [1], 56% in assay [2] and 41% in assay [3].

Take `COc1ccc(-c2cc(C(=O)c3ccc(Cl)cc3)c(N)s2)cc1`: the Activity was 5% in assay [1], 51% in assay [2] and 29% in assay [3].

Turning to `Nc1sc2c(c1C(=O)c1ccc(Cl)cc1)-c1cccc(C(F)(F)F)c1C2`, the Activity in assay [1] was determined as 5%; in assay [2], 65%; in assay [3], 73%.

On to `Nc1sc(-c2ccccc2)cc1C(=O)c1ccccc1`, for which the values for the Activity in assay [1], in assay [2] and in assay [3] were 5%, 12% and 1%, respectively. The Kb on Adenosine receptor A1 was 209 nM.

Turning to `Nc1sc(-c2cncnc2)c2c1C(=O)c1ccccc1-2`, the results for the Activity in assay [1], in assay [2] and in assay [3] were 5%, 19% and 7%, respectively. For the same molecule, the Kb on Adenosine receptor A1 was 646 nM.

As to `Nc1ccccc1C(=O)c1ccccc1`, the Activity in assay [4] was 34%.

With `Nc1sc2c(c1C(=O)c1ccc(Cl)cc1)-c1ccccc1C2`, the Activity stood at 20% in assay [1], 81% in assay [2] and 84% in assay [3].

For the molecule `Nc1scc2c1C(=O)c1c(Cl)cccc1-2`, the Activity is 5% in assay [1], 45% in assay [2] and 38% in assay [3].

For the molecule `COc1ccc(-c2cc(C(=O)c3ccccc3)c(N)s2)cc1`, the Activity in assay [1] came out at 5%; in assay [2], 31%; in assay [3], 14%.

Turning to `COc1ccc(-c2sc(N)c3c2-c2ccccc2C3=O)cc1`, the Activity in assay [1] came to 5%; in assay [2] it was 37%; in assay [3] it was 18%.

As to `Nc1sc(-c2ccc(C(=O)O)cc2)cc1C(=O)c1ccccc1`, the Activity in assay [1] is 5%; in assay [2] it was 51%; in assay [3], 27%.

For the molecule `Nc1sc(-c2ccccc2)c2c1C(=O)c1ccccc1-2`, the Activity in assay [1] is 5%; in assay [2] it was 19%; in assay [3] it was 3%.

`Nc1sc(-c2cncnc2)cc1C(=O)c1ccccc1`: the Activity turned out to be 5% in assay [1], 18% in assay [2] and 2% in assay [3].

For `Nc1sc(-c2ccc(C(=O)O)cc2)c2c1C(=O)c1ccccc1-2`, the Activity in assay [1] came out at 5%; in assay [2] it was 19%; in assay [3], 7%.

For the molecule `Nc1sc2c(c1C(=O)c1ccccc1)-c1ccccc1C2`, the Activity in assay [1] was 5%; in assay [2] it was 23%; in assay [3] it was 9%.

In the case of `Nc1sc(-c2ccccc2)cc1C(=O)c1ccc(Cl)cc1`, the Activity in assay [1] is 5%; in assay [2], 46%; in assay [3], 16%.

For `Nc1sc(-c2ccncc2)cc1C(=O)c1ccccc1`, the Activity in assay [1] worked out at 5%; in assay [2], 23%; in assay [3], 17%.

Take `Nc1sc2c(c1C(=O)c1ccc(Cl)cc1)-c1cc(C(F)(F)F)ccc1C2`: the Activity was determined as 5% in assay [1], 62% in assay [2] and 73% in assay [3].

Take `Nc1sccc1C(=O)c1ccccc1`: the Activity stood at 5% in assay [1], 48% in assay [2], 30% in assay [3] and 59% in assay [4].

In the case of `Nc1cccc2c1C(=O)c1ccccc1-2`, the Activity in assay [4] was 122%.

Consider `Nc1sccc1C(=O)c1ccc(Cl)cc1`, for which the Activity turned out to be 5% in assay [1], 50% in assay [2] and 40% in assay [3].

As for `Nc1sc(-c2ccc(C(=O)O)cc2)cc1C(=O)c1ccc(Cl)cc1`, the Activity in assay [1] amounted to 5%; in assay [2], 27%; in assay [3] it was 29%.

In the case of `CN(C)c1ccc(-c2sc(N)c3c2-c2ccccc2C3=O)cc1`, the Activity in assay [1] stood at 5%; in assay [2] it was 48%; in assay [3] it was 32%.

`Nc1scc2c1C(=O)c1ccc(Cl)cc1-2`: the Activity in assay [1] was found to be 20%; in assay [2], 56%; in assay [3], 29%.

Consider `CN(C)c1ccc(-c2cc(C(=O)c3ccccc3)c(N)s2)cc1`, for which the Activity worked out at 5% in assay [1], 50% in assay [2] and 29% in assay [3].

`Nc1sc2c(c1C(=O)c1ccccc1)-c1cc(C(F)(F)F)ccc1C2`: the results for the Activity in assay [1], in assay [2] and in assay [3] were 5%, 52% and 38%, respectively.

As to `Nc1scc2c1C(=O)c1ccccc1-2`, the figures for the Activity in assay [1], in assay [2] and in assay [3] were 5%, 45% and 27%, respectively.
